# In the library only some 1.4% were active in any assay of this set; here they are far more common.
# IDE cell inh – inhibitors of human insulin-degrading enzyme in cells. P14735. HEK cells, FAbetaB cleavage, fluorescence polarization. inhibition, % at 5.59 µM. actives 0.41% (n = 320,000);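 active means percent inhibition above the average of all tested compounds plus 3 SD, set per screening campaign, cut at about 16% in these data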;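 further: IDE supplied by intact live HEK cells; FP after avidin binding of uncleaved biotin substrate so inhibition keeps polarization high; 0% = DMSO wells and 100% = 60 µM reference IDE inhibitor Ii1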
# TbMetRS inhib – blocks T. brucei methionyl-tRNA synthetase activity; actives 0.4% (n = 360,000); AID 624268; inhibition, % at 11.9 µM; purified T. brucei MetRS, ATP depletion, Kinase-Glo luminescence;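 active means inhibition above a per-plate cutoff of the control wells' mean inhibition plus 3 SD, cut at about 5.5% in these data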;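 further: 0% = DMSO wells median and 100% = median of wells with control inhibitor compound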
#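 Material: T. brucei methionyl-tRNA synthetase, purified; reagent: substrates ATP, L-methionine and bulk Escherichia coli tRNA; dosing: 11.9 µM single point; timing: 15 min plus 2 h at 25 °C; detection: luminescence of leftover ATP; evaluation: % inhibition; control set: DMSO-only wells as low control; replicates: singlicate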
# Yeast superoxide – yeast age-related superoxide inhibition as caloric restriction mimetic. S. cerevisiae aged cells, superoxide DHE fluorescence; active compounds read low. superoxide response (% of plate mean), % at 10 µM. actives 0.18% (n = 330,000). AID 2690;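 active means superoxide response under a set limit, about three screen SD below normal, cut at about 65% in these data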;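 further: yeast aged for seven days with compound at 30 °C before DHE staining; 100% = average MFI of all compound-treated wells on the plate with controls excluded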
# Efflux pump mplx – antifungal efflux pump inhibition, Nile Red retention. inhibition, % at 10 µM. AID 485275. S. cerevisiae Candida pump triplex. actives 0.44% (n = 330,000);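 active means plate passing quality check with inhibition over a set limit, or well fluorescence over plate mean plus 4 SD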;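 further: Nile Red retained in pooled yeast measured as flow cytometry median fluorescence; 0% = buffer negative control and 100% = Enniatin B positive control; higher means more Nile Red kept so more efflux inhibition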
# HDAC3 inhib – blocks human histone deacetylase 3. O15379. recombinant HDAC3, fluorogenic peptide/trypsin coupled, fluorescence. inhibition, % at 8.3 µM. actives 0.15% (n = 320,000). AID 2718; in the data active means inhibition above about 26%, passing the limit was not always enough; inconclusive means no clear call, values can overlap the other calls
# Target sequence (O15379 whole entry, looked up): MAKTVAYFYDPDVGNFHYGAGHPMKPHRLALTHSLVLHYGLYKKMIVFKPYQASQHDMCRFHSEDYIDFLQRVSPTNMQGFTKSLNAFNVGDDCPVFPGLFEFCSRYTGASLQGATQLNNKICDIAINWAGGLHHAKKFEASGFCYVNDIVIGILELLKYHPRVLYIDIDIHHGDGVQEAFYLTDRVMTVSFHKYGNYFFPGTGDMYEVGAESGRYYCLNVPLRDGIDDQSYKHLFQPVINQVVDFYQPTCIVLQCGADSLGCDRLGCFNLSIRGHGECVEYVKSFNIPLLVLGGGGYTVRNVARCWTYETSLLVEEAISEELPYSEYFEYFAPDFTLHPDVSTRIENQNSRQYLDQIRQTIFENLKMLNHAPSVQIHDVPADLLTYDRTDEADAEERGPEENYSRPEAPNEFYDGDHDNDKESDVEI
# IDE act – activators of human insulin-degrading enzyme in cells. P14735. HEK cells, FAbeta-B cleavage, fluorescence polarization; 0% vehicle, 100% cell-free pure enzyme wells. activation, % at 5.96 µM. actives 0.073% (n = 340,000). AID 493087;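 active means activation above the mean of all tested compounds plus 3 SD, set per screening campaign, cut at about 17% in these data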
# Cmpd fluor yeast – counter-screen for efflux pump inhibitors: compound fluorescence; shares compounds with Efflux pump mplx; S. cerevisiae AD/pABC3, flow cytometry; fluorescence ratio to DMSO, % at 10 µM; actives 4% (n = 1,700); AID 588517;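 active means fluorescence ratio to DMSO above its plate's cutoff, the plate mean ratio plus 5 SD, cut at about 210% in these data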;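 further: unstained yeast with no Nile Red so the signal is compound autofluorescence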
# Mdr1 pump inh – Candida Mdr1 efflux pump inhibition; shares compounds with Efflux pump mplx; S. cerevisiae AD/CaMDR1, Nile Red efflux, flow cytometry; inhibition, % at 10 µM; actives 1% (n = 1,700); AID 588518; in the data active means inhibition above about 26%;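 further: 0% = DMSO vehicle and 100% = reference inhibitor; higher means more Nile Red retained so more efflux inhibition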
# CaCdr2 efflux inh – Candida Cdr2 efflux pump inhibition; shares compounds with Efflux pump mplx; S. cerevisiae AD/CaCDR2, Nile Red retention, flow cytometry; Nile Red retention ratio vs DMSO, % at 10 µM; actives 4% (n = 1,700); AID 588520; in the data active means Nile Red retention ratio vs DMSO above about 190%;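 further: higher ratio means more blocking of Cdr2 efflux of the dye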
# Cdr1 pump inh – blocks the Candida albicans Cdr1 efflux pump in yeast; shares compounds with Efflux pump mplx; S. cerevisiae AD/CaCDR1, Nile Red efflux, flow cytometry; inhibition, % at 10 µM; actives 1% (n = 1,700); AID 588522;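 active means inhibition above the screen-wide mean plus twice its standard deviation, cut at about 32% in these data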
# Active calls of the source: *; ? = inconclusive; · = no result shown; + = active, no number.
SMILES,IDE cell inh,TbMetRS inhib,Yeast superoxide,Efflux pump mplx,HDAC3 inhib,IDE act,Cmpd fluor yeast,Mdr1 pump inh,CaCdr2 efflux inh,Cdr1 pump inh
COc1ccc(NC(=O)C(NC(=O)c2ccc(C)cc2)c2ccccc2)cc1 (stereo unspecified),1.7,-1.2,94.0,0.3*,-0.5,-1.4,100.3,-0.2,111.6,0.0
O=C(NC1CCCc2ccccc21)C(Cc1ccccc1)NS(=O)(=O)c1cccs1 (stereo unspecified),-2.0,0.0,99.4,-0.1,-0.7,0.5,·,·,·,·
Cc1ccc(CN2CC(C(=O)Nc3ccc(S(=O)(=O)N4CCCCC4)cc3)CC2=O)cc1 (stereo unspecified),0.7,-0.3,111.0,16.2*,-3.3,1.4,96.6,-0.2,110.3,0.1
Cc1c(OC(C)C(=O)NCc2ccccn2)ccc2c3c(c(=O)oc12)CCCC3 (stereo unspecified),5.3,-0.3,109.4,1.8*,-17.4,-1.0,101.4,-0.1,79.0,0.0
CCOC(=O)c1cnc(SC)nc1Oc1cccc(NC(=O)c2ccc(Cl)cc2)c1,-3.1,-1.7,108.0,1.5*,0.7,3.3,104.6,0.1,116.4,0.6
CCN(C(=O)CSc1nc2ccc(OC)cc2[nH]1)C1CCS(=O)(=O)C1 (stereo unspecified),0.7,-0.3,85.4,0.1,-0.6,-0.5,·,·,·,·
C[n+]1ccccc1/C=C1\Sc2ccccc2N1CCO,5.9,-0.3,97.1,0.1,6.3,1.3,·,·,·,·
Cc1cc(NC(=O)c2ccc(C)c([N+](=O)[O-])c2)no1,2.1,0.3,109.7,-0.1,-0.5,-4.8,·,·,·,·
CCCSc1nnc(-c2c[nH]c3ccccc23)n1C,-0.9,0.4,131.1,0.5*,2.8,-2.8,80.1,-0.2,93.2,-0.4
Cc1cc(C)cc(OCC(=O)N/N=C\c2cn(C)nc2C)c1,2.4,0.4,108.4,-0.1,0.5,2.5,·,·,·,·
Cc1cc(C)c(OCC(=O)Nc2nc(-c3ccccn3)cs2)c(C)c1,-3.7,-0.4,108.8,0.6*,-11.6,-3.4,100.0,0.0,100.1,0.0
Cc1nc2cc(C(F)(F)F)ccc2n1C,7.6,0.8,104.6,-0.2,-7.4,-6.9,·,·,·,·
O=C(O)C1Sc2[nH]c(=O)sc2C2c3cc(Br)ccc3OC(=O)C12 (stereo unspecified),3.6,0.5,103.4,1.5*,0.2,-4.2,89.9,0.0,102.2,0.1
COc1c(-c2ccccc2)oc2c(ccc3occc32)c1=O,-1.2,-0.5,91.0,-0.1,0.4,3.1,·,·,·,·
CCN1C(=O)C(CC(=O)Nc2ccc(OC)cc2)N(Cc2ccc(OC)c(OC)c2)C1=S (stereo unspecified),-0.2,-0.3,97.7,-0.1,1.0,·,·,·,·,·
COC(=O)Cn1cc(/C=C/c2cc[n+](C)cc2)c2ccccc21,13.8,-0.5,101.8,0.1,16.0,-5.8,173.8,1.0,141.3,0.6
O=C(O)Cn1cc(F)c(=O)[nH]c1=O,-6.1,-0.6,85.4,0.0,1.9,·,·,·,·,·
O=C(NC(Cc1ccccc1)C(=O)O)c1ccccc1 (stereo unspecified),5.4,-1.1,113.7,0.0,10.8,1.6,·,·,·,·
O=C1/C(=C/c2cccnc2)CC/C1=C\c1cccnc1,2.2,0.0,118.2,0.2,-1.2,3.3,·,·,·,·
Cn1cnc([N+](=O)[O-])c1Oc1cccc2ccccc12,-5.2,0.7,77.7,1.1*,6.0,5.1,103.1,0.1,113.8,0.0
O=C(Nc1ccc(F)cc1)C(CCc1ccccc1)N1CCN(c2cccc(C(F)(F)F)n2)CC1 (stereo unspecified),·,-0.2,·,·,·,·,·,·,·,·
CC(CNC(=O)c1ccc(C(C)(C)C)cc1)CN(C)C (stereo unspecified),0.9,-1.0,102.7,2.0*,0.0,-4.2,99.8,-0.1,95.6,-0.1
COc1ccc(/C=N\NC(=O)c2ccccc2OC)cc1COc1c(F)c(F)c(F)c(F)c1F,1.7,0.3,105.7,9.2*,-3.5,2.7,98.6,-0.3,101.5,-0.4
O=c1[nH]c2ccc(S(=O)(=O)Nc3ccccc3O)cc2[nH]1,0.6,-1.3,100.2,0.0,3.3,2.2,·,·,·,·
CC(C)Oc1ccc(S(=O)(=O)N2CCOCC2)cc1NC(=O)CC1CC2CCC1C2 (stereo unspecified),·,-0.4,·,·,·,·,·,·,·,·
SMILES,IDE cell inh,TbMetRS inhib,Yeast superoxide,Efflux pump mplx,HDAC3 inhib,IDE act,Cmpd fluor yeast,Mdr1 pump inh,CaCdr2 efflux inh,Cdr1 pump inh
Cc1cc(C)c2c(CC(=O)NNC(=O)c3ccccc3)coc2c1,8.4,0.1,129.8,0.3,4.3,-1.4,·,·,·,·
CN(CCC#N)C(=O)COC(=O)c1ccc2c(c1)C(=O)N(C1CCCCC1)C2=O,-1.5,-0.2,103.7,6.2*,2.3,2.7,105.6,-0.5,106.3,0.1
Cc1ocnc1C(=O)Nc1ccc(Cl)cc1,3.2,-0.2,104.8,9.8*,-7.4,2.4,101.1,-0.2,106.3,0.0
CCc1ccc(NC(=O)C(NS(=O)(=O)c2ccc3c(c2)CCN3C(C)=O)C(C)C)cc1 (stereo unspecified),6.6,-0.4,98.8,1.6*,1.3,3.6,104.6,-0.3,89.3,0.0
Cc1c(NC(C)c2cc(Cl)ccc2O)c(=O)n(-c2ccccc2)n1C (stereo unspecified),7.0,-0.6,122.5,-0.1,0.7,7.3,·,·,·,·
O=C(CCNS(=O)(=O)c1ccccc1F)NC1CCCCCC1,-1.7,-0.3,87.5,0.1,1.3,1.0,·,·,·,·
COc1ccccc1CNC(=O)Nc1nc(C(N)Cc2ccc(Cl)cc2)cs1 (stereo unspecified),·,-0.3,·,·,·,·,·,·,·,·
O=C1C(Cc2ccccc2)Nc2ncnc(N3CCN(c4ccccc4)CC3)c2N1Cc1ccc(Br)cc1 (stereo unspecified),4.0,-0.5,91.0,81.7*,?,6.3,110.0,56.2*,111.6,76.3*
CC1CC(=O)N(CC(=O)Nc2ccc3c(c2)OCO3)c2ccccc2S1 (stereo unspecified),3.7,-0.7,112.3,0.4,0.0,6.6,80.1,0.1,89.0,-0.2
O=C(/C=C/c1ccc2c(c1)OCO2)NCCCN1CCOCC1,-3.1,0.0,92.0,11.1*,-0.1,0.9,98.2,0.0,99.7,-0.1

# Compound activity as filed in PubChem.
